Experimental data from different studies.
Lines come from different studies, so protocols differ.
Oprm1: Mu-type opioid receptor (Oprm1, Mus musculus, UniProt P42866)
Fatty acid-binding protein, intestinal T55A: Fatty acid-binding protein, intestinal (Homo sapiens, UniProt P12104, T55A)
CNR1: Cannabinoid receptor 1 (CNR1, Homo sapiens, UniProt P21554)

For `Cc1c(CC(=O)N[C@@H](CN2CCc3ccccc3C2)C(C)C)cccc1[N+](=O)[O-]`, the Ki was 150 nM (Oprm1; ligand displacement, radioligand).
`COc1cc2c3c(c1OC)-c1c(OC)ccc(Br)c1CC3N(C)CC2` (stereo not shown) gave a Ki of 373 nM (5-hydroxytryptamine receptor 2A (HTR2A, Homo sapiens, UniProt P28223); cell-free assay, radioligand).
With `Cc1oc(-c2ccccc2)nc1CCOc1cccc2c1ccn2CCC(=O)O` the Kd was 31900 nM (Fatty acid-binding protein, intestinal T55A; ligand displacement, fluorescence).
`C[C@@H](O)[C@@H]1NC(=O)CNC(=O)[C@H](Cc2c[nH]cn2)NC(=O)[C@H](Cc2c[nH]c3ccccc23)NC(=O)[C@H](CC(N)=O)NC(=O)CNC(=O)C[C@@H](C(=O)N[C@@H](Cc2c[nH]c3ccccc23)C(=O)N[C@@H](Cc2ccccc2)C(=O)N[C@@H](Cc2ccccc2)C(=O)N[C@@H](CC(N)=O)C(=O)N[C@@H](Cc2ccc(O)cc2)C(=O)N[C@@H](Cc2ccc(O)cc2)C(=O)N[C@@H](Cc2c[nH]c3ccccc23)C(=O)O)NC(=O)[C@@H]2CCCN2C(=O)[C@H](CO)NC1=O` gave an IC50 of over 10000 nM (Endothelin-1 receptor (EDNRA, Homo sapiens, UniProt P25101); ligand displacement, radioligand; cell membranes).
`CC(C)(NC(=O)c1nn(CC2CCCC2)c2ccccc12)c1cccc(C(N)=O)c1` gave a Ki of 130 nM (CNR1; ligand displacement, radioligand; cell membranes).
`CCCCC/C=C\C/C=C\C/C=C\Cc1ccccc1CCCC(=O)N[C@H](C)CO` gave an EC50 of 315 nM (CNR1; cAMP, agonist).
The Ki of `CC(C)(NC(=O)c1nn(CCCCC#N)c2ccccc12)c1cccc(C(N)=O)c1` is reported as 460 nM (CNR1; ligand displacement, radioligand; cell membranes).
With `CCCCC1CNC2CCc3ccc(OC)cc3C12` (racemic) the Ki was 0.81 nM (Sigma non-opioid intracellular receptor 1 (SIGMAR1, Homo sapiens, UniProt Q99720); ligand displacement, radioligand).
For `O=C(O)Cn1c(=O)n(Cc2ccc(Br)cc2F)c(=O)c2ccc(Cl)cc21`, the Kd was 2680 nM (Fatty acid-binding protein, intestinal T55A; ligand displacement, fluorescence).
`CC(C)(NC(=O)c1nn(CCCCC(F)(F)F)c2ccccc12)c1cccc(C(N)=O)c1` gave a Ki of 210 nM (CNR1; ligand displacement, radioligand; cell membranes).
The Ki of `CC(C)[C@H](CN1CCc2ccccc2C1)NC(=O)Cc1c[nH]c2ccccc12` is reported as 420 nM (Oprm1; ligand displacement, radioligand).
`CCCCC/C=C\[C@H](C)/C=C\C/C=C\Cc1ccccc1CCCC(=O)N[C@H](C)CO` has an EC50 of 1610 nM (CNR1; cAMP, agonist).
`COc1cc2c(cc1OC)CN(CCc1ccc(NC(=O)c3cccc4c(=O)c5cccc(OC)c5[nH]c34)cc1)CC2` has a Ki of over 10000 nM (Histamine H4 receptor (HRH4, Homo sapiens, UniProt Q9H3N8); cell-free assay).
For `CC(C)[C@@H](CN1CCc2ccccc2C1)NC(=O)c1cccc(-c2cccc(O)c2)c1`, the Ki was 1210 nM (Oprm1; ligand displacement, radioligand).
For `CC(C)(C#N)CCCn1nc(C(=O)NC(C)(C)c2cccc(C(N)=O)c2)c2ccccc21`, the Ki was 250 nM (CNR1; ligand displacement, radioligand; cell membranes).
For `CC[C@H](C)[C@@H](C(=O)N1CCC[C@H]1c1nccs1)N(C)C(=O)[C@H](CC(C)C)N(C)C(=O)[C@H](Cc1ccc(OC)cc1)N(C)C(=O)/C=C(\C)OC`, the IC50 was 16600 nM (CNR1; ligand displacement, radioligand).
